# What was measured:
# Format in all cases: functional
# RXF 393 = experiment: Antitumor activity against human RXF393 cells after 48 hrs by sulforhodamine B assay; settings: RXF 393, 48 h
# Method in brief: (§1)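 Cells were cultured in RPMI-1640 (5% FBS, 2 mM L-glutamine), pre-incubated for 24 h with time-zero plates TCA-fixed, then exposed for 48 h to five serial dilutions. The SRB read-out at 515 nm used time-zero, control and test absorbances. GI50 solves [(Ti−Tz)/(C−Tz)]×100 = 50 (net protein increase). TGI is the concentration giving 100% growth inhibition.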
# [1] = Antitumor activity against human […] cells at 10 uM after 48 hrs by sulforhodamine B assay relative to control; settings: values are per cent of control
# Method in brief: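 NCI panel lines were grown in RPMI-1640 with 5% FBS and 2 mM L-glutamine and seeded at 5000–40,000 cells/well according to doubling time. After 24 h at 37 °C, 5% CO2, one dose from a DMSO stock was added for 48 h. Cells were TCA-fixed (10% final adherent, 16% suspension), SRB-stained and read at 515 nm. Percent growth is relative to untreated control.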
# CCRF-CEM = experiment: Antitumor activity against human CCRF-CEM cells after 48 hrs by sulforhodamine B assay
# Method in brief: (§2)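 Cells were grown in RPMI-1640 with 5% FBS and 2 mM L-glutamine, plated at 5000–40,000 cells/well, and preincubated for 24 h. A time-zero plate was TCA-fixed. Compounds were added from DMSO stock at five concentrations for 48 h at 37 °C. Cells were fixed with TCA (adherent 10%, suspension 16%) and stained with SRB, and A515 was read. GI50 and TGI were calculated from Tz, control and test absorbances.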
# MOLT-4 = experiment: Antitumor activity against human MOLT4 cells after 48 hrs by sulforhodamine B assay; settings: MOLT-4, 48 h; method in brief: as §1
# SR = experiment: Antitumor activity against human SR cells after 48 hrs by sulforhodamine B assay; method in brief: as §1
# A549 = experiment: Antitumor activity against human A549 cells after 48 hrs by sulforhodamine B assay; settings: A549, 48 h; method in brief: as §2
# EKVX = experiment: Antitumor activity against human EKVX cells after 48 hrs by sulforhodamine B assay; method in brief: as §2
# NCI-H23 = experiment: Antitumor activity against human NCI-H23 cells after 48 hrs by sulforhodamine B assay; settings: NCI-H23, 48 h; method in brief: as §1
# NCI-H322M = experiment: Antitumor activity against human NCI-H322M cells after 48 hrs by sulforhodamine B assay; method in brief: as §1
# COLO 205 = experiment: Antitumor activity against human COLO205 cells after 48 hrs by sulforhodamine B assay; settings: COLO 205, 48 h; method in brief: as §2
# HCT-116 = experiment: Antitumor activity against human HCT116 cells after 48 hrs by sulforhodamine B assay; settings: HCT-116, 48 h; method in brief: as §2
# HT-29 = experiment: Antitumor activity against human HT-29 cells after 48 hrs by sulforhodamine B assay; settings: HT-29, 48 h; method in brief: as §2
# KM12 = experiment: Antitumor activity against human KM12 cells after 48 hrs by sulforhodamine B assay; settings: KM12, 48 h; method in brief: as §2
# SW-620 = experiment: Antitumor activity against human SW620 cells after 48 hrs by sulforhodamine B assay; settings: SW-620, 48 h
# Method in brief: (§3)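 Cells grown in RPMI-1640 with 5% FBS and 2 mM glutamine, plated and preincubated 24 h; time-zero plates TCA-fixed. Five-level serial dilutions added, 48 h at 37 °C. TCA fixation, SRB staining, absorbance 515 nm. GI50 derived from [(Ti−Tz)/(C−Tz)]×100 = 50; TGI is concentration giving 100% growth inhibition.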
# SF-268 = experiment: Antitumor activity against human SF268 cells after 48 hrs by sulforhodamine B assay; settings: SF-268, 48 h; method in brief: as §1
# SNB-19 = experiment: Antitumor activity against human SNB19 cells after 48 hrs by sulforhodamine B assay; settings: SNB-19, 48 h; method in brief: as §1
# U-251 = experiment: Antitumor activity against human U251 cells after 48 hrs by sulforhodamine B assay; settings: U-251, 48 h; method in brief: as §3
# M14 = experiment: Antitumor activity against human M14 cells after 48 hrs by sulforhodamine B assay; settings: M14, 48 h; method in brief: as §2
# MDA-MB-435 = experiment: Antitumor activity against human MDA-MB-435 cells after 48 hrs by sulforhodamine B assay; settings: MDA-MB-435, 48 h; method in brief: as §2
# SK-MEL-5 = experiment: Antitumor activity against human SK-MEL-5 cells after 48 hrs by sulforhodamine B assay; settings: SK-MEL-5, 48 h; method in brief: as §1
# OVCAR-3 = experiment: Antitumor activity against human OVCAR-3 cells after 48 hrs by sulforhodamine B assay; settings: OVCAR-3, 48 h; method in brief: as §1
# OVCAR-4 = experiment: Antitumor activity against human OVCAR4 cells after 48 hrs by sulforhodamine B assay; settings: OVCAR-4, 48 h; method in brief: as §1
# OVCAR-8 = experiment: Antitumor activity against human OVCAR8 cells after 48 hrs by sulforhodamine B assay; settings: OVCAR-8, 48 h; method in brief: as §1
# NCI/ADR-RES = experiment: Antitumor activity against human NCI/ADR-RES cells after 48 hrs by sulforhodamine B assay; method in brief: as §1
# SK-OV-3 = experiment: Antitumor activity against human SKOV3 cells after 48 hrs by sulforhodamine B assay; settings: SK-OV-3, 48 h; method in brief: as §1
# 786-0 = experiment: Antitumor activity against human 786-0 cells after 48 hrs by sulforhodamine B assay; settings: 786-0, 48 h; method in brief: as §2
# A498 = experiment: Antitumor activity against human A498 cells after 48 hrs by sulforhodamine B assay; settings: A498, 48 h; method in brief: as §2
# SN12C = experiment: Antitumor activity against human SN12C cells after 48 hrs by sulforhodamine B assay; method in brief: as §1
# TK-10 = experiment: Antitumor activity against human TK10 cells after 48 hrs by sulforhodamine B assay; settings: TK-10, 48 h; method in brief: as §3
# DU-145 = experiment: Antitumor activity against human DU145 cells after 48 hrs by sulforhodamine B assay; settings: DU-145, 48 h; method in brief: as §2
# [2] = Antitumor activity against human Hs 578T cells after 48 hrs by sulforhodamine B assay; method in brief: as §2
# T47D = experiment: Antitumor activity against human T47D cells after 48 hrs by sulforhodamine B assay; method in brief: as §3
smiles,measurement,setting,value
COc1ccc(NC(=O)Nc2ccccc2OCCCOc2ccccc2NC(=O)Nc2ccc(OC)cc2)cc1,TGI,RXF 393,> 100 µM
same,"growth, % of control at 10 µM",[1],77%
same,GI50,CCRF-CEM,14.4 µM
same,TGI,CCRF-CEM,78.9 µM
same,GI50,MOLT-4,17.7 µM
same,TGI,MOLT-4,36.6 µM
same,GI50,SR,0.2 µM
same,TGI,SR,4 µM
same,GI50,A549,> 100 µM
same,TGI,A549,> 100 µM
same,GI50,EKVX,10.5 µM
same,TGI,EKVX,> 100 µM
same,GI50,NCI-H23,12.4 µM
same,TGI,NCI-H23,> 100 µM
same,GI50,NCI-H322M,> 100 µM
same,TGI,NCI-H322M,> 100 µM
same,GI50,COLO 205,14.3 µM
same,TGI,COLO 205,> 100 µM
same,GI50,HCT-116,5.3 µM
same,TGI,HCT-116,> 100 µM
same,GI50,HT-29,> 100 µM
same,TGI,HT-29,> 100 µM
same,GI50,KM12,> 100 µM
same,TGI,KM12,> 100 µM
same,GI50,SW-620,> 100 µM
same,TGI,SW-620,> 100 µM
same,GI50,SF-268,7.3 µM
same,TGI,SF-268,> 100 µM
same,GI50,SNB-19,4.3 µM
same,TGI,SNB-19,26.1 µM
same,GI50,U-251,3.7 µM
same,TGI,U-251,28.8 µM
same,GI50,M14,45.7 µM
same,TGI,M14,> 100 µM
same,GI50,MDA-MB-435,> 100 µM
same,TGI,MDA-MB-435,> 100 µM
same,GI50,SK-MEL-5,> 100 µM
same,TGI,SK-MEL-5,> 100 µM
same,GI50,OVCAR-3,> 100 µM
same,TGI,OVCAR-3,> 100 µM
same,GI50,OVCAR-4,> 100 µM
same,TGI,OVCAR-4,> 100 µM
same,GI50,OVCAR-8,8.9 µM
same,TGI,OVCAR-8,> 100 µM
same,GI50,NCI/ADR-RES,> 100 µM
same,TGI,NCI/ADR-RES,> 100 µM
same,GI50,SK-OV-3,5 µM
same,TGI,SK-OV-3,> 100 µM
same,TGI,786-0,> 100 µM
same,GI50,A498,16 µM
same,TGI,A498,72.9 µM
same,GI50,SN12C,> 100 µM
same,TGI,SN12C,> 100 µM
same,GI50,TK-10,4 µM
same,TGI,TK-10,49.7 µM
same,GI50,DU-145,> 100 µM
same,TGI,DU-145,> 100 µM
same,GI50,[2],> 100 µM
same,TGI,[2],> 100 µM
same,GI50,T47D,> 100 µM
same,TGI,T47D,> 100 µM
